Screens from PubChem BioAssay.
Most compounds without a hit are left out; they make up all but 1.8% or so of the library.
CHRM4 PAM = human M4 muscarinic receptor positive allosteric modulators, primary screen, CHO-K1 cells, Fluo-8 calcium fluorescence. Muscarinic acetylcholine receptor M4 (Homo sapiens), P08173. CHO-K1 hM4/Gqi5, ACh EC20; 0% = ACh EC20, 100% = maximal ACh. activation, % at 3 µM. actives 0.4% (n = 360,000);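 active = activation above its plate's cutoff, the mean activation of sample wells plus 3 SD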
Target sequence (P08173 whole entry, looked up): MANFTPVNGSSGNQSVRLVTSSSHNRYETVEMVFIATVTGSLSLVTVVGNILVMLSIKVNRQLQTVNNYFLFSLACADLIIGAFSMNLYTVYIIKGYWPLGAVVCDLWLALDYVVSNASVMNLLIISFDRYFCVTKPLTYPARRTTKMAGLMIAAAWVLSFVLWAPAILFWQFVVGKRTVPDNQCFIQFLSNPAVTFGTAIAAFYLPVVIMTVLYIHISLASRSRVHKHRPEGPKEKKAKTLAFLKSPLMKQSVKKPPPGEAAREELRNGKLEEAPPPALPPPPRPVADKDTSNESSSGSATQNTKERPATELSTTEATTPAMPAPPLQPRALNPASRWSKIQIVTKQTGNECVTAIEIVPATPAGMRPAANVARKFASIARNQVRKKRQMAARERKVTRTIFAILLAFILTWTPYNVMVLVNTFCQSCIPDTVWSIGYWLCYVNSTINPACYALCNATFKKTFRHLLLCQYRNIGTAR
CHRM5 antagonist = human M5 muscarinic receptor antagonists, primary screen, CHO cells, Fluo-8 calcium fluorescence | inhibition, % at 3 µM | actives 0.59% (n = 360,000) | AID 624040, 2012 | CHO-hM5 cells, ACh EC80 | Muscarinic acetylcholine receptor M5 (Homo sapiens), P08912;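 active = inhibition above a per-plate cutoff, the mean of that plate's test compounds plus 3 SD, cut at about 27% in these data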;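 also: 0% = acetylcholine EC80 with DMSO and 100% = DMSO without agonist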
M5 ag = human M5 muscarinic receptor agonists, primary screen, CHO-K1 cells, Fluo-8 calcium fluorescence; Muscarinic acetylcholine receptor M5 (Homo sapiens), P08912; CHO-K1 hM5 cells; 0% DMSO wells, 100% maximal acetylcholine response; activation, % at 3 µM; actives 0.19% (n = 360,000);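 active = activation above the run's mean over test compounds plus 3 SD, cut at about 23% in these data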;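 also: signal is peak over basal fluorescence ratio across the kinetic read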
M4 antag = human M4 muscarinic receptor antagonists, primary screen, CHO cells, Fluo-8 calcium fluorescence. Muscarinic acetylcholine receptor M4 (Homo sapiens), P08173. CHO-hM4 cells, ACh EC80. inhibition, % at 3 µM. actives 0.73% (n = 360,000);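 active = inhibition above its plate's cutoff, the mean inhibition of sample wells plus 3 SD, cut at about 27% in these data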;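 also: 0% = acetylcholine EC80 with DMSO and 100% = DMSO without agonist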
M4 ag = human M4 muscarinic receptor agonists, primary screen, CHO-K1 cells, Fluo-8 calcium fluorescence | Muscarinic acetylcholine receptor M4 (Homo sapiens), P08173 | CHO-K1 hM4/Gqi5; vehicle 0%, full acetylcholine response 100% | activation, % at 3 µM | actives 0.14% (n = 360,000) | AID 624127, 2012;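 active = activation above the run mean over all test wells plus 3 SD, cut at about 32% in these data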;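 also: peak over basal fluorescence ratio per well then scaled between controls; 0% = DMSO wells and 100% = acetylcholine at EC100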
M5 PAM = human M5 muscarinic receptor positive allosteric modulators, primary screen, CHO-K1 cells, Fluo-8 calcium fluorescence; Muscarinic acetylcholine receptor M5 (Homo sapiens), P08912; CHO-K1 hM5, ACh EC20 PAM; 0% = ACh EC20, 100% = ACh EC100; activation, % at 3 µM; actives 0.3% (n = 360,000);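 active = activation above the run cutoff, the mean activation of all test compounds plus 3 SD, cut at about 18% in these data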
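Test system: CHO-K1 hM5 cells / Doses: single-point, 3 µM nominal / Times: Post-acetylcholine fluorescence recording 140 s / Technique: Fluo-8 calcium fluorescence / Measure: Max/basal fluorescence ratio as % of EC20–EC100 ACh window / Benchmarks: low control EC20 acetylcholine (0%), high control EC100 acetylcholine (100%) / Replicates: one well per compound, no replicates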
* marks the source's active call; other numbers are inactive results; ! = not confirmed by another sample.

SMILES	CHRM4 PAM	CHRM5 antagonist	M5 ag	M4 antag	M4 ag	M5 PAM
CCn1c(COc2ccccc2)nnc1SCC(=O)C(C)(C)C	26*	-2	1	-3	4	2
O=C(COC(=O)/C=C/c1ccc(Cl)cc1Cl)NCCC1=CCCCC1	11	24	6	28*	1	27*
CCC(=O)N(C)C[C@H]1Oc2ncc(C#Cc3ccncc3)cc2C(=O)N([C@@H](C)CO)C[C@@H]1C	5	8	1	-11	0	-3
CCOCC(=O)Nc1ccccc1C(=O)O	26*	-4	0	-11	6	6
Cc1cc(C)c2c(=O)n(CC(=O)Nc3ccc(Cl)cc3)sc2n1	-38	10	17	31*	61*	-11
Cc1cccc(C)c1NC(=O)c1ccc([N+](=O)[O-])s1	25*	3	-5	-16	2	11
C[N+](C)(C)CCNC(=O)c1ccccc1	23*	-17	-2	-7	1	9
Cc1cc(=O)cc(C)n1-c1ccccc1Br	-2	-2	1	5	0	6
O=S1(=O)CC(N2CCN(CCO)CC2)CN1Cc1cn(Cc2ccc(F)cc2)nn1 (stereo not drawn)	11	3	1	2	2	-11
CCOC(=O)N1CCN(C(=O)c2cc3c(s2)-c2ccccc2OC3)CC1	24*	-6	1	-25	12	-8
CN(C)c1ccc(C=NN2C(=O)CSC2=S)c(Cl)c1	-4	24	26*	1	5	-11
CCNC(=O)C1(C)CCN(C(=O)c2c(F)ccc(C)c2F)C1 (stereo not drawn)	4	3	3	2	1	2
C[C@H](CO)N1C[C@H](C)[C@@H](CN(C)C(=O)Nc2ccc3c(c2)OCO3)Oc2c(NC(=O)Nc3ccc4c(c3)OCO4)cccc2C1=O	-7	23	2	27*	21	-24
CC(=O)Nc1c(O)nc(SCC(=O)Nc2ccc(C(C)=O)cc2)[nH]c1=O	0	1	4	3	2	2
CCCc1nnc(NC(=O)Cn2c(=O)oc3cc(Br)ccc32)s1	-3	-3	39*	-6	22	5
Cc1[nH]c2ccccc2c1C(=O)CSc1nc2ccccc2c(=O)n1CCCN1CCOCC1	-14	20	4	27*	25	-20
CCOCCCNC(=O)C(NC(=O)CNC(C)=O)c1ccc(C)cc1 (stereo not drawn)	3	-3	2	7	0	5
CCc1nc2ccc(C(=O)NCCN3CCOCC3)cn2c1N(C=O)Cc1ccc(OC)cc1	-4	14	1	5	1	7
Cc1ccc(S(=O)(=O)Nc2cccc(C(=O)NCCCN3CCOCC3)c2)cc1F	-1	8	-2	-1	0	2
COCCNC(=O)c1cc2c(c(-c3cccc(C#Cc4ccc(OC)c(OC)c4)c3)n1)[C@@H](CCO)N(S(=O)C(C)(C)C)C2 (stereo partly drawn)	-6	4	-7	5	1	-10
Cc1nn(-c2ccccc2)c2nc(=O)n(-c3ccccc3)cc12	12	3	0	2	0	6
CCC(C)Sc1cccc(-c2nc3cnccn3c2NC2CCCCC2)c1 (stereo not drawn)	-11	7	4	26*	-2	4
C(#Cc1ccccc1)C[N+]1(CC#Cc2ccccc2)CCCCC1	-17	43*	-11	33*	1	-16
CN(Cc1nccn1C)C(=O)c1ccc(OC2CCN(CCc3ccccc3)CC2)cc1	-13	28*	-9	20	0	-11
CCCCNc1c(-c2ccc(-c3ccc(OC)cc3)c(OC)c2)nc2ccccn12	-16	19	-5	36*	12	-29
SMILES	CHRM4 PAM	CHRM5 antagonist	M5 ag	M4 antag	M4 ag	M5 PAM
O=C(NC(NC(=S)Nc1cccc(Cl)c1)C(Cl)(Cl)Cl)OCc1ccccc1 (stereo not drawn)	-15	27*	9	17	23	-21
CCc1ccc(-c2nc(SCC(=O)c3c(N)n(C4CC4)c(=O)[nH]c3=O)n[nH]2)cc1	3	0	1	-2	0	7
CC1(C)COC(c2ccc3c(c2)OCO3)OC1	0	0	6	5	0	5
Cc1ccc(S(=O)(=O)Nc2ccc3c(c2)nc(CCN2CCN(c4ccccn4)CC2)n3C)cc1	-12	14	-9	17	5	-6
COc1cc(Cl)c(C)cc1NC(=O)COc1cc(C)nc(C(C)C)n1	33*	8	-2	3	1	-9
Cc1sc2ncnc(N/N=C/c3ccccc3O)c2c1C	30*	-3	0	-20	1	0
COc1ccc(Nc2ncnc3c2cnn3-c2cccc(C)c2)cc1OC	8	-5	0	-17	1	-1
Cc1ccc(-n2nc3ccc(N)cc3n2)cc1C	16*	-15	13	-4	1	21*
CC1=CC(=O)C(C(C)C)=C/C1=N/OS(=O)(=O)c1ccccc1	-16	51*	10	79*	29	-28
CCCCNC(=O)C1(C)CCN1C(=O)c1cc(-c2cccs2)oc1C (stereo not drawn)	5	-1	0	-11	2	4
O=C(OCC(=O)N1CCN(C(=O)c2ccco2)CC1)c1cc(-c2cccc(Br)c2)nc2ccccc12	-23	12	6	28*	9	-8
Nc1ccc2nc3c(=O)n(C4CCCCC4)c(=O)[nH]c3nc2c1	-42	35*	133*	21	70*	-40
CSC(=S)N/N=C/c1ccc(Br)cc1	23*	2	-3	-16	2	-2
